# The list is not random: actives were taken first. Their share in the collection is about 1.9%.
# H9c2 TAG inh: inhibitors of triacylglycerol accumulation. AID 651582. hit rate 0.66% among 230,000. H9c2 cells, Nile Red lipid (TAG) fluorescence; cells loaded with 200 µM oleic acid. inhibition, % at 12.5 µM;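 active = pattern-corrected inhibition of lipid staining of at least 50% with the nuclear-stain viability signal not falling by more than 50%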;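 note: 0% = DMSO wells and 100% = triacsin C control wells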
# ABHD5 PLIN5 PPI: blocks binding of human ABHD5 to perilipin-5. hit rate 0.78% among 360,000. Split G. princeps luciferase complementation, luminescence, 4 h. inhibition, % at 4 µM. Q00G26+Q8WTS1;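 active = inhibition above the mean inhibition across every tested compound plus 3 SD, cut at about 22% in these data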;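 note: 0% = DMSO only wells and the 100% control is not disclosed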
# FXN GAA850 act: frataxin GAA850 promoter activation; hit rate 0.56% among 360,000; HEK293 lucGAA850 FXN promoter luciferase reporter, 24 h; percent of 10 µM SAHA response; activation, % at 6 µM;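 active = activation above the average of all compounds screened plus 3 SD, cutoff fixed separately per campaign, cut at about 7.5% in these data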;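 note: 0% = DMSO wells and 100% = 10 µM SAHA wells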
# Hsp70 act: switches on Hsp70 transcription. hit rate 0.04% among 200,000. activation, % at 10 µM. AID 1203. HeLa Hsp70 promoter luciferase reporter, luminescence; scaled: vehicle 0, proteasome-inhibitor control 100%;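 active = activation above the mean across all tested compounds plus 3 SD, cutoff set per campaign, cut at about 5.5% in these data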;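 note: 100% = MG132 at 30 µM as the positive control and 0% = DMSO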
# Rad51 HR inh: blocks human Rad51 in homologous recombination; inhibition, % at 10 µM; hit rate 0.085% among 200,000; hRad51 DNA strand exchange, fluorescence dequenching;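 active = inhibition above 40% at the single screening dose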;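 note: 0% = DMSO control wells and 100% = blanks with heterologous ssDNA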
# Target sequence (Q06609 whole entry, looked up): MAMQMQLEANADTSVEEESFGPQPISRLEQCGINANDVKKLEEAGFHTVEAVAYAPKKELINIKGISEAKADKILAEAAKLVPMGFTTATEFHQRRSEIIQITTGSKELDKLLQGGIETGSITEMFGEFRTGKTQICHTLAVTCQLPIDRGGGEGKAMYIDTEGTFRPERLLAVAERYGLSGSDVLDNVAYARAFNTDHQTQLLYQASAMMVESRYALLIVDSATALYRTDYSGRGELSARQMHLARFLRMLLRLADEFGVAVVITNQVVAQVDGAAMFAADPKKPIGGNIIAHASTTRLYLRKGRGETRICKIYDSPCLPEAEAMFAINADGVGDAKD
#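 Test system – preformed human Rad51 ssDNA filaments · Reagent – Donor/quencher-labelled 47-bp dsDNA substrate · Incubation – 37 °C 15-min filament assembly, 30-min compound preincubation, 15-min exchange · Signal – FRET fluorescence dequenching, excitation 485 nm, emission 520 nm · Read-out – percent inhibition from fluorescence, normalised to plate control and blank means · Benchmarks – plate control and blank wells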
# HIF act: HIF pathway transcriptional activation; U2OS HRE-luciferase reporter, luminescence; normalized: DMSO 0%, desferrioxamine 100%; hit rate 0.32% among 300,000; activation, % at 7.5 µM (by protocol);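 active = mean activation of at least 10% of the iron chelator positive control signal, with at least half of replicates also reaching 10%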
# * = called active by the depositor; . = no result given; ! = not active in a repeat.
SMILES,H9c2 TAG inh,ABHD5 PLIN5 PPI,FXN GAA850 act,Hsp70 act,Rad51 HR inh,HIF act
Cn1c(SCC(=O)Nc2ccccc2)nnc1-c1ccc(NC(=O)CCc2ccccc2)cc1,3.8,-4.6,-1.4,-0.2,-1.5,26.4*
CCN(CC)CCn1nc2c3c(cccc3c1=O)-c1ccccc1-2,112.5,2.8,5.0,1.4,20.1,29.2*
Cc1ccc(CSc2nnc(-c3ccncc3)n2C)cc1,-6.4,9.6,-3.2,0.1,1.0,0.5
CSc1ccc(/C=N/Nc2cccc(C(=O)O)c2)cc1,14.3,-3.3,9.1*,0.1,7.5,.
CN(CC(=O)Nc1c(Cl)cccc1Cl)C(=O)CCC1CCCC1,17.2,-0.9,1.3,.,.,0.2
Cc1cc(CNC(=O)C(C)Cc2ccccc2)nn1C (stereo unspecified),3.7,-7.0,0.1,0.6,-5.2,-1.2
CCOC(=O)Nc1nc(-c2ccccc2)c(C(=O)c2ccc(Cl)cc2)s1,59.2*,-2.9,2.7,-0.2,-2.5,0.2
CCOc1ccc(N(CC)C(=O)c2nn(-c3ccc(OC)cc3)c(=O)c3c2c2ccccc2n3C)cc1,.,-2.4,-1.5,0.0,.,-0.6
Cc1cc(N2CCOCC2)ccc1/C=C1\SC(=O)N(C(C)C)C1=O,20.4,-0.9,0.8,0.5,15.3,2.4
CCn1nc(C(=O)OCC(=O)NC(C)C)c2ccccc2c1=O,-7.1,-2.5,2.0,-0.1,-17.1,37.8*
O=C(NC(c1ccccc1)c1ccccc1)C1CCCO1 (stereo unspecified),-4.5,-1.4,-0.1,-0.3,2.3,130.5*
CCc1nc(N2CCN(C(=O)c3ccco3)CC2)c2c3c(sc2n1)CCCC3,-6.2,4.1,1.7,-0.3,-1.7,498.6*
CCOc1cccc(/C=N/Nc2ccc(S(=O)(=O)N(CC)CC)cn2)c1O,.,-1.4,-3.1,-0.5,4.7,9.8*
C/C(=N\OCc1nc2ccccc2c(=O)n1/N=C/c1cc(C)cc([N+](=O)[O-])c1O)c1ccccc1,5.6,-9.3,-0.1,.,-13.9,9.6*
C#CCOCCOCCOCCNc1nc(N2CCN(C(=O)CCCCCCCCCCNC(=O)[C@@H](CCC(=O)O)n3cc(CCCCCN)nn3)CC2)nc(N2CCN(C(=O)CCCCCCCCCCNC(=O)[C@H](CO)n3cc(CCCSC)nn3)CC2)n1,-19.9,46.9*,1.2,.,.,.
COc1ccc(C(C[N+](=O)[O-])C2(c3ccc(OC)c(OC)c3)C(=O)c3ccccc3C2=O)cc1 (stereo unspecified),.,83.8*,7.4,-0.5,15.3,0.6
Cc1cc(Cl)ccc1OCC(=O)N/N=C/c1ccncc1,.,-4.7,-2.2,.,.,-0.8
CNc1ccc(Br)cc(C(=O)/C=C/c2ccc(Cl)cc2Cl)c1=O,12.4,56.6*,1.7,0.2,-73.3,0.1
COc1cccc(NC(=S)N(CCCN2CCOCC2)Cc2cn(C)c3ccccc23)c1,.,1.8,0.5,-0.3,-9.8,350.9*
COCCn1c(=NC(=O)CSC(C)=O)sc2cc(F)ccc21,-9.6,-18.9,-0.8,-0.2,83.4*,0.3
Cc1ccccc1S(=O)(=O)NC(=O)C1(C)CCN1C(=O)C(C)(C)c1ccccc1 (stereo unspecified),8.2,-6.5,-0.1,.,.,.
Cc1cn(CC(=O)NCCCn2ccnc2)c(=O)[nH]c1=O,10.4,4.5,1.4,.,.,.
CN1C2CCC1/C(=C\c1ccc(F)cc1)C(=O)/C2=C/c1ccc(F)cc1,.,11.5,5.2,0.5,-10.3,0.0
CCOc1cc2[nH]c(=S)n(CCc3ccc(OC)c(OC)c3)c(=O)c2cc1OCC,.,5.1,-1.8,-0.3,-9.4,-1.5
Cc1cc(-c2nnc3n2N=C(C(C)(C)C)CS3)n[nH]1,6.1,-3.7,0.1,-0.4,-2.8,.
SMILES,H9c2 TAG inh,ABHD5 PLIN5 PPI,FXN GAA850 act,Hsp70 act,Rad51 HR inh,HIF act
Cc1ccc(-c2csc3nc4c5ccccc5c(NCCCN(C)C)nn4c(=O)c23)cc1,59.3*,17.3,2.7,-0.3,-44.3,-7.7
COc1cccc(NC(=O)CSc2nnc(Cc3ccc(C)cc3)c(=O)n2N)c1,40.6,-6.3,1.5,.,.,0.5
C[C@H]1c2cccc(O)c2C(O)=C2C(=O)[C@]3(O)C(O)=C(C(N)=O)C(=O)[C@@H](N(C)C)[C@@H]3[C@@H](O)[C@@H]21,8.5,-3.1,18.8*,.,10.2,0.4
O=C(O)c1ccccc1-c1nnc2c(Cl)cc(C(F)(F)F)cn12,.,1.5,3.0,.,.,-0.1
CN(C)CCCNC(=O)C[C@H]1C[C@H](C(=O)N2CCCCC2)[C@@]2(CCc3ccccc3)c3[nH]c4ccc(Cl)cc4c3CCN2C1=O,126.1,22.0*,-2.6,.,.,.
O=C(c1cccs1)N1C[C@@H](n2cc(-c3ccc(F)cc3)nn2)[C@H](O)C[C@@H]1c1ccccc1,-8.2,-6.0,-0.7,.,.,.
N#CCC(=O)NNC(=S)Nc1ccccc1C(F)(F)F,-1.9,2.9,0.3,-0.2,40.5*,0.0
COc1ccccc1N1CCN(C(=O)c2ccc3c(=O)n(Cc4ccc5c(c4)OCO5)c(=O)[nH]c3c2)CC1,.,8.0,1.7,.,.,.
COc1ccc(OCC(=O)NC(=S)Nc2ccccc2F)cc1,.,.,.,-0.3,1.7,0.0
CC(C)(C)c1ccc(C(O)CCCN2CCC(C(O)(c3ccccc3)c3ccccc3)CC2)cc1 (stereo unspecified),62.5*,-2.5,0.1,-0.2,-6.3,-3.4
O=C(O)c1ccc(-c2ccc(/C=C3\NC(=O)N(Cc4ccc(Cl)cc4)C3=O)o2)cc1Cl,-1.2,28.4*,-0.5,-0.1,-46.2,-0.2
COC(=O)C[C@H]1C=C[C@H](NS(=O)(=O)c2cn(C)cn2)[C@@H](CO)O1,.,-11.5,.,.,.,.
O=C1C=C(c2c(O)ccc3ccccc23)c2ccccc2C1=O,24.6,91.0*,-8.2,.,.,.
Cc1ccccc1OCC(=O)N/N=C/c1ccncc1,.,22.8*,2.2,-0.1,4.2,-0.5
CC(C)c1ccc(NC(=O)CCc2ccccc2)cc1,.,-0.4,-1.8,.,.,12.1*
COc1ccccc1CNC(=O)COC(=O)C1CCN(S(=O)(=O)c2c(Cl)cccc2Cl)CC1,-5.0,4.8,-1.2,.,.,.
C=CCN(c1ccc(C(=O)NCCSc2ccccc2)cc1)S(C)(=O)=O,-7.0,2.2,2.6,.,.,3.0
O=C(Nc1cccc(Cl)c1)Nc1cccc(C(=O)O)c1,77.8,-0.3,2.7,.,20.1,11.7*
CN(C)c1ncnc2c1nnn2C1OC(CO)C(O)C1O (stereo unspecified),43.2,-6.1,-0.6,.,.,.
CCCCn1c(N)c(N(CCOC)C(=O)CN(C)CC(=O)Nc2ccc(Cl)c(Cl)c2)c(=O)[nH]c1=O,12.3,1.4,-1.9,.,.,.
COCc1nnc(NC(=O)c2cc(Cl)ccc2OC)s1,.,-3.6,1.1,-0.2,-2.2,877.5*
CCCCCCCCCCCCCCCC[n+]1cccc(C(=O)N(CC)CC)c1,58.6*!,45.2*!,-3.6,-0.4,13.7,0.0

# Assay outcomes deposited in PubChem BioAssay by several laboratories.
